Measurements pooled from the literature.
Compare with care: the assays were run in different laboratories.
Target: Mitogen-activated protein kinase kinase kinase 5 (MAP3K5, Homo sapiens, UniProt Q99683)
One construct used (Q99683 1-1374): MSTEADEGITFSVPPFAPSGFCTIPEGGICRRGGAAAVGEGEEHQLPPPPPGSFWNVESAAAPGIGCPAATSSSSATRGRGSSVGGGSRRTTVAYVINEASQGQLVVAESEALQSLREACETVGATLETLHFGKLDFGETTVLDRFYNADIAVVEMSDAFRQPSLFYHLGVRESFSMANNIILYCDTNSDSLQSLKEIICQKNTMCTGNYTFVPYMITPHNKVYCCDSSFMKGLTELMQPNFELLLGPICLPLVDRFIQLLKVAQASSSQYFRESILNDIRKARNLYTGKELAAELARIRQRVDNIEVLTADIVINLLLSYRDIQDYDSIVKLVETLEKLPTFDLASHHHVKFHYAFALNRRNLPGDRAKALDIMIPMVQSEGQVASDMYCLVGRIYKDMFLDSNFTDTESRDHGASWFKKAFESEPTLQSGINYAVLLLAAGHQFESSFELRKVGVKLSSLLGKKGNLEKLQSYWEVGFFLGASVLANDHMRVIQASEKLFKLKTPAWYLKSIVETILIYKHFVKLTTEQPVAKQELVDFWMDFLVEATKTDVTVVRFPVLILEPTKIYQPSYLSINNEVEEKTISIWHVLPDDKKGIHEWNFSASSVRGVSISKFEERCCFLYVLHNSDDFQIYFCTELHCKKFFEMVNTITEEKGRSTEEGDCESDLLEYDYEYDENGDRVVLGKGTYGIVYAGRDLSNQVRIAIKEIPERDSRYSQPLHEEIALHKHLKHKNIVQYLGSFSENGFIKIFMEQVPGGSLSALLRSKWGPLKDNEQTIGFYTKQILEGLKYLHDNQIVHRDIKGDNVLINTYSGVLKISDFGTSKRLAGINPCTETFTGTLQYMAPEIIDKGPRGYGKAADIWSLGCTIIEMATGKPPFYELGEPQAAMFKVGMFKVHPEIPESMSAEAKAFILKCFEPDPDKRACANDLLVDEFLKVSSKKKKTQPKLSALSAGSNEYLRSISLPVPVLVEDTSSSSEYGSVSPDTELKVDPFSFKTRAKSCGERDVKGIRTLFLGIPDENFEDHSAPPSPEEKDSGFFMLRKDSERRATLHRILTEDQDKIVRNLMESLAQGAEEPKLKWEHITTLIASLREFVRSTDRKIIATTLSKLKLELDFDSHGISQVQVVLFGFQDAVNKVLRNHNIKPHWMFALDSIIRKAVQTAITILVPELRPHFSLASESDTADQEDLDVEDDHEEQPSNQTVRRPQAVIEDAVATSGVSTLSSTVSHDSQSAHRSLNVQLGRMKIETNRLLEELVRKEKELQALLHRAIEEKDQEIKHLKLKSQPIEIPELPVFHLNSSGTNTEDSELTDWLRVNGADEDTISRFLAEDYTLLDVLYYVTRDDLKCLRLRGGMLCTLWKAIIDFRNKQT

Compound	effect on	action	technique	cell line	tested at	measurement	result
CNC(=O)Nc1ccc2c(c1)[C@@]1(CC2)OC(=O)N(CC(=O)N(Cc2ccc(F)cc2)[C@@H](C)C(F)(F)F)C1=O	cell-free assay	–	competition with immobilised ligand	–	1 µM	remaining binding	100%
O=C1NC(=O)c2cc(Nc3ccc(F)cc3)c(Nc3ccc(F)cc3)cc21	cell-free assay	–	–	–	0.5 µM	remaining signal	96.6%
CC(C)c1ccc(NC(=O)c2cccs2)c(-c2nc3ccccc3[nH]c2=O)c1	enzyme activity	inhibitor	–	–	1 µM	activity vs control	107%
Cn1c(=O)n(-c2ccc(C(C)(C)C#N)cc2)c2c3cc(-c4cnc5ccccc5c4)ccc3ncc21	enzyme activity	inhibitor	–	–	10 µM	remaining activity	106%
CC/C(=N\NC(=O)NCc1cccc(O)c1)c1ccc(O)c(C)c1O	enzyme activity	inhibitor	–	–	0.1 µM	inhibition	4%
c1ccc(N2CCN(Cc3nc4ccccc4[nH]3)CC2)nc1	binding	–	competition with immobilised ligand	–	1 µM	remaining binding	93%
Cc1ccc(Nc2nccc(N(C)c3ccc4c(C)n(C)nc4c3)n2)cc1S(N)(=O)=O	enzyme activity	inhibitor	–	–	0.3 µM	inhibition	6%
CCN1CCN(Cc2ccc(NC(=O)c3ccc(C)c(Oc4ccnc5[nH]ccc45)c3)cc2C(F)(F)F)CC1	target engagement in cells	inhibitor	chemoproteomics	A-375	0.5 µM	inhibition	-10.5%
CN1CC(Oc2cnc(C#N)cc2-c2ccn3nc(NC(=O)C4CC4)cc3c2)C1	enzyme activity	inhibitor	–	–	1 µM	inhibition	-2%
N#CC1c2c([nH]c3c(Cl)c(Cl)ccc23)C(=O)NC12CCCCC2 (racemic)	thermal stability	–	DSF	–	10 µM	ΔTm	0.6 °C
CCCCNc1ncc2c(-c3ccc(F)cc3)nn(C[C@H]3CC[C@H](N)CC3)c2n1	target engagement in cells	inhibitor	chemoproteomics	–	20 mM	inhibition	-10.7%
Cn1nc(C(F)(F)F)cc1-c1cnc(N2CCc3cc(S(=O)(=O)Nc4c(F)cc(Cl)cc4F)cc(N4CCCC4=O)c32)nc1	cell-free assay	–	competition with immobilised ligand	–	1 µM	remaining binding	100%
CNCc1ccc(-c2cc(-c3nc(-c4ccc(S(=O)(=O)C(C)C)cc4)cnc3N)on2)cc1	enzyme activity	inhibitor	–	–	0.4 µM	inhibition	0%
CN(C(=O)c1ccccc1)c1cc(N(C)c2ccc3c(c2)CCc2ccc(C(=O)NCCN4CCOCC4)cc2C3=O)ccc1F	cell-free assay	–	competition with immobilised ligand	–	1 µM	remaining binding	100%
CC(C)(C)c1nc(-c2cccc(NS(=O)(=O)c3c(F)cccc3F)c2F)c(-c2ccnc(N)n2)s1	enzyme activity	inhibitor	radiometric	–	1 µM	remaining activity	98%
Cc1cc(NC(=O)c2cccc3cc(-c4cccc5[nH]nc(N)c45)ccc23)ccc1F	enzyme activity	inhibitor	–	–	0.1 µM	activity vs control	109%
Cc1sc(C(=O)NC2COC2)cc1-n1cc(NC(=O)Nc2c(F)cccc2Cl)cn1	enzyme activity	inhibitor	–	–	10 µM	remaining activity	94%
Cn1c2c(Cl)c(Cl)ccc2c2cc[nH]c(=O)c21	thermal stability	–	DSF	–	10 µM	ΔTm	2.1 °C
CC(C)(O)[C@H]1CC[C@H](Nc2ccc3ncc(-c4cccc(C(F)(F)F)c4)n3n2)CC1	enzyme activity	inhibitor	–	–	1 µM	remaining activity	96.7%

Compound	effect on	action	technique	cell line	tested at	measurement	result
CNCc1ccccc1-c1csc([C@@H](C)Nc2nc(C)nc3cc(OC)c(OC)cc23)c1	cell-free assay	–	competition with immobilised ligand	–	1 µM	remaining binding	91%
O=C(Nc1cnn(-c2csc(C(=O)NC3COC3)c2)c1)Nc1ccccc1Cl	enzyme activity	inhibitor	–	–	5 µM	remaining activity	91.2%
CN1CCC2(CC1)NC(=O)c1c(c3ccc(Cl)c(Cl)c3n1C)C2C#N (racemic)	thermal stability	–	DSF	–	10 µM	ΔTm	0.3 °C
CCOc1cc(-c2nncn2C)ccc1Nc1ncc2cc(C)nc(NCC(C)(C)C)c2n1	cell-free assay	–	TR-FRET	–	1 µM	inhibition	≤ 15%
CO[C@@H](C)c1c(Nc2ccc([C@@H](N(C)C(=O)C3CCS(=O)(=O)CC3)C(F)(F)F)cc2)cnc2cc(Cl)nn12	cell-free assay	–	competition with immobilised ligand	–	1 µM	remaining binding	81%
CNC(=O)c1cc(Oc2ccc(NC(=O)Nc3ccc(Cl)c(C(F)(F)F)c3)cc2)ccn1	enzyme activity	inhibitor	–	–	0.3 µM	inhibition	0%
FC(F)(F)Oc1cccc(-c2cnc3ccc(-c4ccncc4)nn23)c1	enzyme activity	inhibitor	radiometric	–	1 µM	activity vs control	88%
Cn1c2c(c3ccc(Cl)c(Cl)c31)C(C#N)C(C)(C)NC2=O (stereo not shown)	thermal stability	–	DSF	–	10 µM	ΔTm	2.6 °C
c1ccc(CNc2nc(N3CCOc4ccccc43)nc3c2CCCC3)cc1	target engagement in cells	inhibitor	chemoproteomics	–	20 mM	inhibition	-10.3%
N#CCCc1ccc2c(c1)-c1[nH]c3ccc([N+](=O)[O-])cc3c1CC(=O)N2	cell-free assay	–	–	–	0.5 µM	remaining signal	101%
CC(=O)N1CCC(c2ccc(C(=O)NC3=NCCN3)cc2C(F)(F)F)CC1	cell-free assay	–	competition with immobilised ligand	–	1 µM	remaining binding	100%
CCN1CCN(Cc2ccc(NC(=O)c3ccc(C)c(/C=C/c4cnc5[nH]ccc5c4OC)c3)cc2C(F)(F)F)CC1	target engagement in cells	inhibitor	chemoproteomics	A-375	5 µM	inhibition	-35.5%
CCC1(CC)NC(=O)c2c(c3ccc(Cl)c(Cl)c3n2C)C1C#N (stereo not shown)	thermal stability	–	DSF	–	10 µM	ΔTm	0.7 °C
Cc1noc([C@H]2C[C@@H](c3ccc(C(F)(F)F)cc3)CN(C(=O)N3CCS(=O)(=O)C3)C2)n1	cell-free assay	–	competition with immobilised ligand	–	1 µM	remaining binding	100%
CCN(CC)CCNC(=O)c1c(C)[nH]c(/C=C2\C(=O)Nc3ccc(F)cc32)c1C	enzyme activity	inhibitor	–	–	0.3 µM	inhibition	4%
CC1(C)NC(=O)c2[nH]c3c(Cl)c(Cl)ccc3c2C1C#N (stereo not shown)	thermal stability	–	DSF	–	10 µM	ΔTm	1.6 °C
COc1cc(/C=C/C(=O)CC(=O)/C=C/c2ccc(O)c(OC)c2)ccc1O	enzyme activity	inhibitor	–	–	1 µM	activity vs control	101%
COc1cc(Nc2cnc(C#N)c(O[C@H](C)CN(C)C)n2)ncc1-c1cnn(C)c1	enzyme activity	inhibitor	radiometric	–	1 µM	remaining activity	95%
